Compound activity as filed in PubChem.
Rows were chosen to be rich in hits. Some 1.7% of all compounds tested hit in one or more screens of this group.
HNF4A DNA FP: change in binding of human HNF4 alpha to DNA; P41235; HNF4a-FITC DNA binding, fluorescence polarization, 1 h; activity change, % at 10 µM; hit rate 0.3% among 360,000; in the data active means activity change above about 30%, passing the limit was not always enough
IDE cell inh: inhibits human insulin-degrading enzyme in HEK cells. P14735. inhibition, % at 5.59 µM. FAbetaB cleavage, fluorescence polarization. AID 434962. hit rate 0.41% among 320,000;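 active means percent inhibition above the average of all tested compounds plus 3 SD, set per screening campaign, cut at about 16% in these data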;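 further: IDE supplied by intact live HEK cells; FP after avidin binding of uncleaved biotin substrate so inhibition keeps polarization high; 0% = DMSO wells and 100% = 60 µM reference IDE inhibitor Ii1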
IDE act: boosts human insulin-degrading enzyme activity in HEK cells; activation, % at 5.96 µM; hit rate 0.073% among 340,000; FAbeta-B cleavage, fluorescence polarization; 0% vehicle, 100% cell-free pure enzyme wells;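 active means activation above the mean of all tested compounds plus 3 SD, set per screening campaign, cut at about 17% in these data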
Rpn11 inh: inhibitors of human proteasome Rpn11; hit rate 0.59% among 360,000; AID 588493; human 26S proteasome, Ub4-pepOG fluorescence polarization; 20S core pre-blocked with epoxomicin; calls only at 20 µM; O00487;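 active means inhibition at 20 µM, scaled to each plate's controls, above about 33%, limit read from the data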
Target sequence (O00487 whole entry, looked up): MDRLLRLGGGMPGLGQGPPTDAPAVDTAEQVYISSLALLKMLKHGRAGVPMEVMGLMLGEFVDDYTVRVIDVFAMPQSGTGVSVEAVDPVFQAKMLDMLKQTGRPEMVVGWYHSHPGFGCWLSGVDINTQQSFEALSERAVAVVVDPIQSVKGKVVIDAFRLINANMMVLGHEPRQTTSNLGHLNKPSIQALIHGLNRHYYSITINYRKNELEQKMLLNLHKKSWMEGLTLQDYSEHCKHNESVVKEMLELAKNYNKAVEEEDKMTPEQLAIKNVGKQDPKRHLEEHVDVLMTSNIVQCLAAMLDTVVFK
CSN deneddyl inh: CSN deneddylation inhibition; hit rate 0.38% among 360,000; inhibition, % at 12.5 µM; Purified CSN, SCF-Nedd8-OG deneddylation, fluorescence polarization; AID 651999;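 active means pattern-corrected inhibition above about 35%, with an unprinted fluorescence ratio check between 0.5 and 1.5, limit read from the data, passing the limit was not always enough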;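 further: 0% = enzyme with substrate and 100% = substrate without enzyme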
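Schedule: reaction 90 min, room temperature / Assay system: HEK293T-derived human Csn5 enzyme / Input: Csn5 at 0.24 nM final / Measure: inhibition of Csn5 cleavage, % / Control set: substrate-only high control, full reaction low control / Technique: fluorescence polarization of the substrate / Buffer or medium: Tris/NaCl/DTT buffer, pH 7.5 / Reagent: SCFSkp2-Nedd8OG substrate at 10 nM final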
TPT1 inh: blocks Candida albicans tRNA 2'-phosphotransferase; inhibition, % at 5 µM; hit rate 0.81% among 300,000; recombinant caTPT1, FP RNA substrate dephosphorylation; AID 1962;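 active means inhibition above the mean of all tested compounds plus 3 SD, set per screening campaign, cut at about 24% in these data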;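 further: plate controls were DMSO alone for no effect and ferristatin control at 100 nM for full effect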
Rpn11 confirm: Rpn11 inhibition confirmation, single concentration | inhibition, % at 20 µM | purified human 26S proteasome, Ub4-pepOG fluorescence polarization; proteasome pretreated with epoxomicin | hit rate 29% among 1,900 | shares compounds with Rpn11 inh
MMP-2 counter: blocks human MMP-2, flagging nonselective RPN11 hits. shares compounds with Rpn11 inh. hit rate 4% among 1,900. inhibition, % at 20 µM. recombinant MMP-2, FRET peptide cleavage fluorescence;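 further: human MMP-2 activated beforehand with APMA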
Thrombin FP: counter-screen for RPN11 inhibitors: inhibition of bovine thrombin; shares compounds with Rpn11 inh; bovine thrombin cleavage of Ub4-pepOG, fluorescence polarization; inhibition, % at 20 µM; hit rate 13% among 1,900;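 active means mean inhibition at least 40% at 20 µM, or signal 3 deviations below plate average, so some actives read negative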;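 further: plate controls were thrombin with DMSO for no effect and buffer wells lacking thrombin for full effect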
* = called active by the depositor; i = inactive; nt = no result given; + = active, no number. Unless noted, no stated cut-off is given here; in the data, active means inhibition above about 40%; inactive means the rest.

SMILES	HNF4A DNA FP	IDE cell inh	IDE act	Rpn11 inh	CSN deneddyl inh	TPT1 inh	Rpn11 confirm	MMP-2 counter	Thrombin FP
Cc1ccc(C)c(S(=O)(=O)C(C#N)c2nc3ccccc3nc2N2CC(C)OC(C)C2)c1 (configuration not stated)	-0.5	-3.3	-1.7	i	4.7	2.8	nt	nt	nt
Clc1ccc(Br)cc1-c1nc(-c2ccncc2)no1	5.2	-2.7	3.5	+	-1.6	0.2	32.1	20.8	-3.7
Cc1nc(NC(=O)c2ccco2)sc1-c1csc(Nc2ccc(Cl)cc2)n1	4.8	9.0	-0.1	+	103.9	-3.7	12.1	34.7	-4.9
CCOC1=C2CN(S(=O)(=O)c3ccc(C)cc3)[C@H](c3ccccc3)C[C@@H]2N(S(C)(=O)=O)[C@H](c2ccccc2)C1	13.6	nt	nt	+	5.2	nt	28.3	-11.0	19.3
CC[C@H](C)[C@H]1CNC(=S)N1CC1CCN(CCCCc2ccccc2)CC1	3.5	nt	0.5	i	-0.1	nt	nt	nt	nt
COc1ccc(/C=N/n2c(C)nc3c([nH]c4ccccc43)c2=O)cc1CN1CCCC(C)(C)C1	0.5	-0.3	-6.5	i	6.8	-1.2	nt	nt	nt
Cc1ccc(C(=O)N/C(=C\c2ccc(-c3cc(Cl)ccc3Cl)o2)C(=O)NCc2cccnc2)cc1	-0.1	-0.5	4.6	+	-5.3	7.5	4.6	-1.2	-1.6
COC(=O)C1=CC(C(=O)c2cccs2)=NN(c2ccc(OC)cc2)C1C(=O)OC (configuration not stated)	13.1	-0.3	-1.0	+	14.6	21.2	21.8	-11.8	14.7
CN(C)S(=O)(=O)c1ccc(C(=O)NCC2(N3CCCCC3)CCCCC2)cc1	0.5	0.3	-0.5	i	1.3	1.0	nt	nt	nt
COc1cccc(-c2cc(C(=O)Nc3cc(C)on3)no2)c1	-5.0	5.2	-6.2	+	7.5	-0.4	30.7	32.0	-7.1
O=C(Nc1ccnc(=O)[nH]1)c1sc2ccccc2c1Cl	-0.1	0.3	-3.7	+	7.9	-0.5	2.6	16.4	-8.0
CSCCC(NC(=O)c1ccccc1)C(=O)N(C)CC(=O)Nc1ccc(N2CCOCC2)cc1 (configuration not stated)	-1.4	-2.6	16.4	i	3.6	-0.3	nt	nt	nt
COC(=O)C1=C(O)/C(=C\c2ccc(O)c(OC)c2)N=C1C	3.0	3.8	-5.1	+	17.8	10.4	19.7	5.7	12.4
Cc1nnsc1C(=O)NC1CCCc2c1cnn2-c1ccc(F)cc1F (configuration not stated)	5.8	-2.9	3.2	+	-2.5	2.6	11.7	-47.6	-3.1
COc1ccc(Cl)cc1NC(=O)c1cc(-c2ccco2)on1	18.6	0.2	-2.8	+	19.7	10.0	12.1	-14.8	1.6
COc1ccc(C(=O)Nc2ccc(/C(C)=N/NC(=O)c3ccncc3)cc2)cc1	7.4	-2.8	-0.9	+	5.7	-1.3	44.6*	i	-5.3
COC(=O)C1=C(C)N(CCc2ccc(OC)c(OC)c2)C(=O)/C1=C\N(C)C	-1.4	8.9	3.8	+	1.6	-0.9	-9.9	5.4	-10.6
CCOc1ccc2nc(SCC(=O)N3c4ccccc4Sc4ccccc43)sc2c1	5.1	1.5	1.0	i	-10.4	-0.5	nt	nt	nt
O=C(COc1ccccc1)Nc1nccs1	-1.3	5.3	1.3	i	-5.9	1.7	nt	nt	nt
Cc1nc2cc(C(=O)NCc3ccc4c(c3)OCO4)ccc2n1-c1ccc(Br)cc1	7.5	3.9	4.2	i	-5.5	0.8	nt	nt	nt
Cc1nnc(SCc2nnc(-c3cccs3)o2)n1C	-3.5	6.1	-2.3	i	2.3	0.5	nt	nt	nt
Cc1nc(N2CCN(Cc3ccccc3)CC2)nc2c1CCC2	0.2	2.0	8.6	i	1.0	-0.4	nt	nt	nt
Cn1c(=O)c2c(nc(Oc3ccc4c(c3)OCO4)n2Cc2ccc(F)cc2)n(C)c1=O	29.0	2.7	2.7	+	-1.2	1.7	1.6	-24.7	4.5
